Data set [1] addresses 20S constitutive proteasome C-L (β1) (Homo sapiens, UniProt P28072+Q99436). As to the kind of experiment: In vitro proteasome activity assay, constitutive proteasome C-L activity. The format is biochemical.
In data set [2] the target is immunoproteasome C-L (β1) (Homo sapiens, UniProt P28065). Put plainly: In vitro proteasome activity assay, immunoproteasome C-L activity. The format is biochemical. The following applies: for effect on C-L activity of the immunoproteasome: at ≤10 μM.
The target in data set [3] is 20S constitutive proteasome T-L (β2) (Homo sapiens, UniProt P49720+Q99436). Put plainly: In vitro proteasome activity assay, constitutive proteasome T-L activity. The format is biochemical.
In data set [4] the target is 20S constitutive proteasome CT-L (β5) (Homo sapiens, UniProt P20618+P28074). Put plainly: In vitro proteasome activity assay, constitutive proteasome CT-L activity. The format is biochemical.
Data set [5] addresses immunoproteasome CT-L (β5) (Homo sapiens, UniProt P20618+P28062). As to the kind of experiment: In vitro proteasome activity assay, immunoproteasome CT-L activity. The format is biochemical. The following applies: for effect on CT-L activity of the immunoproteasome: at ≤10 μM; for change of CT-L activity of the immunoproteasome on inhibition of T-L activity: Fig. S1.
The target in data set [6] is immunoproteasome T-L (β2) (Homo sapiens, UniProt P40306+P49720). Put plainly: In vitro proteasome activity assay, immunoproteasome T-L activity. The format is biochemical.
Data set [7] concerns MYCN2 neuroblastoma cells. As to the kind of experiment: Cell viability assay. The format is cell-based, human. Particulars: MTS; for effect on viability of MYCN2 cells: highest concentration tested (1 μM), 24 h exposure. A digest of the protocol:
(§1)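 Cells plated overnight in RPMI with 10% heat-inactivated FBS, penicillin (100 U/ml) and streptomycin (100 μg/ml), at 37 °C in humidified 5% CO2. […] MTS read-out by absorbance at 490 nm. Two experiments, each in triplicate wells (n=6); viability averaged relative to untreated cells.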

The subject of data set [8] is SK-N-SH neuroblastoma cells. Put plainly: Cell viability assay. The format is cell-based, human. Particulars: MTS; for effect on viability of SK-N-SH cells: highest concentration tested (1 μM), 24 h exposure. An outline of the steps: as §1
In data set [9] the test system is SK-N-Be(2)c neuroblastoma cells. As to the kind of experiment: Cell viability assay. The format is cell-based, human. Particulars: highest concentration tested (1 μM), 24 h exposure, MTS. An outline of the steps: as §1

Usually Ki stands for a dissociation constant, usually derived from enzyme kinetics or from competition with a known ligand. A lower Ki goes with higher affinity.

In the case of `CCCCCCCCCCCCNC(=O)N[C@H](C(=O)N[C@H]1CSCCNC(=O)/C=C/[C@H](C)NC1=O)C(C)C` [Compound 1, (S)-2-(3-Dodecylureido)-3-methyl-N-((8S,11R,E)-8-methyl-5,10-dioxo-1-thia-4,9-diazacyclododec-6-en-11-yl)butanamide], the Ki in data set [1] is above 10000 nM; in data set [2] it was above 10000 nM; in [3] it was 1760 nM; in [4], 280 nM; in [5], above 10000 nM; in data set [6], 1390 nM. For the same compound, in data set [2], the “effect on C-L activity of the immunoproteasome” value (“effect on C-L activity” below) is reported as “no effect”. Further, the “effect on CT-L activity of the immunoproteasome” value (from here on “effect on CT-L activity”) in [5] is listed as “no effect”.

Regarding `CC(C)C[C@H](NC(=O)[C@H](Cc1ccccc1)NC(=O)c1cnccn1)B(O)O` [BTZ, bortezomib, reference compound], the “cytotoxic effect in MYCN2 cells” value in [7] (at 0.1–1 μM, 24 h) is on record as “strong cytotoxic effects”. Further, the “cytotoxic effect in SK-N-SH cells” value in data set [8] (at 0.1–1 μM, 24 h) was “strong cytotoxic effects”.

In the case of `CC(C)[C@H](NC(=O)c1cnccn1)C(=O)N[C@H]1CSCCNC(=O)/C=C/[C@H](C)NC1=O` [Compound 6, N-((S)-3-Methyl-1-(((8S,11R,E)-8-methyl-5,10-dioxo-1-thia-4,9-diazacyclododec-6-en-11-yl)amino)-1-oxobutan-2-yl)pyrazine-2-carboxamide], the Ki in data set [1] is above 10000 nM; in [2], above 10000 nM; in data set [3], 920 nM; in data set [4], 1220 nM; in data set [5], above 10000 nM; in data set [6] it was 750 nM. The “effect on viability of SK-N-Be(2)c cells” value in data set [9] is on record as “minimal effects”. In addition, the “effect on viability of MYCN2 cells” value in data set [7] is “minimal effects”. Further, the “effect on C-L activity” value in [2] is recorded as “no effect”. In addition, the “change of CT-L activity of the immunoproteasome on inhibition of T-L activity” value in data set [5] is recorded as “stimulate the CT-L activity”. Moreover, in data set [5], the “effect on CT-L activity” value is “no effect”. For the same compound, the “effect on viability of SK-N-SH cells” value in [8] is “minimal effects”.

`CC(C)Cc1ccc([C@H](C)C(=O)N[C@H](C(=O)N[C@H]2CSCCNC(=O)/C=C/[C@H](C)NC2=O)C(C)C)cc1` [Compound 5, (S)-2-((S)-2-(4-Isobutylphenyl)propanamido)-3-methyl-N-((8S,11R,E)-8-methyl-5,10-dioxo-1-thia-4,9-diazacyclododec-6-en-11-yl)butanamide]: the Ki in data set [1] was above 10000 nM; in data set [2], above 10000 nM; in [3] it was 1070 nM; in data set [4], 910 nM; in data set [5] it was above 10000 nM; in data set [6] it was 740 nM. In data set [9], the “effect on viability of SK-N-Be(2)c cells” value is “minimal effects”. Besides, the “effect on viability of MYCN2 cells” value in data set [7] is given as “minimal effects”. In addition, the “effect on C-L activity” value in data set [2] was “no effect”. Besides, the “change of CT-L activity of the immunoproteasome on inhibition of T-L activity” value in data set [5] is “stimulate the CT-L activity”. The “effect on CT-L activity” value in data set [5] is recorded as “no effect”. The “effect on viability of SK-N-SH cells” value in data set [8] is given as “minimal effects”.

Values taken from paper PMC5920785 (Bioorganic & medicinal chemistry, 2017).
